Data published in ChEMBL document CHEMBL2151003, “Synthesis and antitumor activity of ring A modified glycyrrhetinic acid derivatives” (Eur J Med Chem, 2011).

Assays:
Type in all cases: functional, cell-based
SW-1736 = assay: Cytotoxicity against human SW1736 cells after 96 hrs by SRB assay
Method in brief: (§1)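 Monolayer cultures in RPMI 1640 with 10% heat-inactivated FBS and penicillin/streptomycin, 37 °C, 5% CO2. Exponentially growing cells were seeded, then treated 24 h later with serial dilutions (0–30 µM; DMSO or DMF ≤0.5% final) for 96 h. Cells were fixed with 10% TCA at 4 °C, stained with 0.4% SRB and solubilized in 10 mM Tris base; A570 was read. IC50 came from semi-log dose–response curves, ≥3 independent experiments.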

8505C = assay: Cytotoxicity against human 8505C cells after 96 hrs by SRB assay; method in brief: as §1
MCF7 = assay: Cytotoxicity against human MCF7 cells after 96 hrs by SRB assay; method in brief: as §1
[1] = Cytotoxicity against human A253 cells after 96 hrs by SRB assay; method in brief: as §1
[2] = Cytotoxicity against human Lipo cells after 96 hrs by SRB assay; method in brief: as §1
A549 = assay: Cytotoxicity against human A549 cells after 96 hrs by SRB assay; method in brief: as §1
A2780 = assay: Cytotoxicity against human A2780 cells after 96 hrs by SRB assay; method in brief: as §1
DLD-1 = assay: Cytotoxicity against human DLD1 cells after 96 hrs by SRB assay; method in brief: as §1
[3] = Cytotoxicity against human 518A2 cells after 96 hrs by SRB assay; method in brief: as §1

Row | Compound | IC50 (SW-1736) [µmol] | IC50 (8505C) [µmol] | IC50 (MCF7) [µmol] | IC50 [1] [µmol] | IC50 [2] [µmol] | IC50 (A549) [µmol] | IC50 (A2780) [µmol] | IC50 (DLD-1) [µmol] | IC50 [3] [µmol]
1 | C=C(C)[C@@H]1CC[C@]2(C)[C@H](C(=O)C=C3[C@@H]4C[C@@](C)(C(=O)OCC)CC[C@]4(C)CC[C@]32C)[C@@]1(C)CCC(=O)OCC | 26.74 | > 30 | 25.42 | > 30 | > 30 | > 30 | 5.89 | > 30 | 9.28
2 | CCOC(=O)[C@@]1(C)CC[C@]2(C)CC[C@]3(C)C(=CC(=O)[C@@H]4[C@@]5(C)CCC(=O)C(C)(C)[C@@H]5CC[C@]43C)[C@@H]2C1 | > 30 | > 30 | > 30 | > 30 | > 30 | > 30 | > 30 | > 30 | > 30
3 | COC(=O)[C@@]1(C)CC[C@]2(C)CC[C@]3(C)C(=CC(=O)[C@@H]4[C@@]5(C)CC[C@H](OC(=O)[C@H](CSCc6ccccc6)NC(=O)OC(C)(C)C)C(C)(C)[C@@H]5CC[C@]43C)[C@@H]2C1 | > 30 | > 30 |  | > 30 | > 30 | > 30 |  | > 30 | > 30
4 | COC(=O)[C@@]1(C)CC[C@]2(C)CC[C@]3(C)C(=CC(=O)[C@@H]4[C@@]5(C)CC[C@H](OC(=O)[C@H](CO[Si](C)(C)C(C)(C)C)NC(=O)OC(C)(C)C)C(C)(C)[C@@H]5CC[C@]43C)[C@@H]2C1 |  | > 30 |  | 28.59 | > 30 | > 30 |  | > 30 | > 30
5 | CCOC(=O)[C@@]1(C)CC[C@]2(C)CC[C@]3(C)C(=CC(=O)[C@@H]4[C@@]5(C)CC[C@H](OC(=O)CCC(=O)O)C(C)(C)[C@@H]5CC[C@]43C)[C@@H]2C1 |  | > 30 |  | > 30 | > 30 | > 30 |  | > 30 | 28.99
6 | COC(=O)[C@@]1(C)CC[C@]2(C)CC[C@]3(C)C(=CC(=O)[C@@H]4[C@@]5(C)CC[C@H](OC(=O)[C@H](CSC(=O)OC(C)(C)C)NC(=O)OC(C)(C)C)C(C)(C)[C@@H]5CC[C@]43C)[C@@H]2C1 | > 30 | > 30 |  | > 30 | > 30 | > 30 |  | > 30 | > 30
7 | CCCCCCCCO/N=C1\CC[C@]2(C)[C@H]3C(=O)C=C4[C@@H]5C[C@@](C)(C(=O)OC)CC[C@]5(C)CC[C@@]4(C)[C@]3(C)CC[C@H]2C1(C)C | 17.77 | > 30 | 26.35 | > 30 | > 30 | > 30 | 19.73 | > 30 | > 30
8 | COC(=O)[C@@]1(C)CC[C@]2(C)CC[C@]3(C)C(=CC(=O)[C@@H]4[C@@]5(C)CC[C@H](OS(=O)(=O)c6ccc(C)cc6)C(C)(C)[C@@H]5CC[C@]43C)[C@@H]2C1 |  | > 30 |  | > 30 | > 30 | > 30 |  | > 30 | > 30
9 | COC(=O)[C@@]1(C)CC[C@]2(C)CC[C@]3(C)C(=CC(=O)[C@@H]4[C@@]5(C)CC[C@H](OC(=O)CCC(=O)O)C(C)(C)[C@@H]5CC[C@]43C)[C@@H]2C1 |  | > 30 |  | > 30 | > 30 | > 30 |  | > 30 | > 30
